Source: PubChem BioAssay (Broad Institute)
Mot1-301 SUMO = blocks SUMOylation pathway, rescuing yeast Mot1-301 growth; S. cerevisiae Mot1-301 growth rescue, ATP luminescence, 38.5C; percent above DMSO median, 100 means doubled; growth rescue, % at 18.8 µM; actives 1% (n = 320,000); AID 2716;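 active means every valid replicate shows activation above 250% relative to neutral control wells; inactive means the rest, any valid replicate at or below 250%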;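 further: OY570 slx delta 5 strain wells were the positive control but not used for scaling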
Statin myotox sup = protects C2C12 myotubes from simvastatin toxicity | AID 602340 | actives 0.78% (n = 330,000) | ATP luminescence, 48 h; scaled: DMSO 0, geranylgeraniol control 100 | rescue of ATP level, % at 7.49 µM;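 active means mean ATP rescue above about 67%, or every replicate alone reaching that limit, limit read from the data, passing the limit was not always enough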;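 further: myotubes were challenged with 10 µM simvastatin during compound exposure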
Cneo AK release = causes C. neoformans cell lysis. AID 651654. lysis activity, % at 15 µM. actives 0.2% (n = 360,000). adenylate kinase release luminescence, 4 h; normalised: neutral wells 0, clomiphene wells 100;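 active means mean lysis activity across replicates of at least 80%, whatever share of replicates individually reach that level; inactive means mean lysis activity below 80%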
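Test system: log-phase Cryptococcus neoformans yeast cells. Input: 5 × 10^6 yeast cells/mL. Medium: fresh YPD growth medium. Doses: single dose. Incubation: static 4 h at 37 °C with compound, 1 h detection. Measured by: luminescent adenylate kinase detection reagent. Read-out: signal increase indicating cell lysis. Benchmarks: Clomiphene.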
Starred values were filed as active, the others as inactive. This is a sample that favours compounds with a hit; in the whole collection about 1.5% have one here.

How did CCCC(=O)N(Cc1cc2cc(C)ccc2[nH]c1=O)c1ccccc1OC do in these assays?
Mot1-301 SUMO: -5; Statin myotox sup: 76*; Cneo AK release: 2

What do the screens show for `CN1[C@@H]2c3ccc(-c4cccc(F)c4)c(=O)n3C[C@H]1[C@H](CO)[C@H]2C(=O)N1CCCCC1`?
Statin myotox sup: 4; Cneo AK release: 0

How did CCCNC(=O)N(C)C[C@H]1Oc2ncc(C3=CCCCC3)cc2C(=O)N([C@H](C)CO)C[C@H]1C do in these assays?
Statin myotox sup: 6; Cneo AK release: 1

How did CC(CN1CCOCC1)OC(=O)c1ccc(Br)cc1 (centres undefined) do in these assays?
Mot1-301 SUMO: -5; Statin myotox sup: 0; Cneo AK release: 6

What do the screens show for `CO[C@H]1CN(C)C(=O)c2cc(NC(C)=O)ccc2OC[C@@H](C)N(C(=O)CN2CCOCC2)C[C@@H]1C`?
Statin myotox sup: 6; Cneo AK release: 50

How did CO[C@H]1CN(C)C(=O)c2cc(NS(=O)(=O)c3ccc(C)cc3)ccc2OC[C@@H](C)N(C(=O)NC(C)C)C[C@H]1C do in these assays?
Statin myotox sup: 4; Cneo AK release: -2

How did CN(C)C(CNC(=O)c1ccc(C2SCCS2)cc1)c1ccccc1 (centres undefined) do in these assays?
Mot1-301 SUMO: -11; Statin myotox sup: -6; Cneo AK release: -1

What do the screens show for `C[C@@H]1CN([C@H](C)CO)C(=O)c2cc(C#Cc3ccccn3)cnc2O[C@H]1CN(C)Cc1ccncc1`?
Statin myotox sup: 4; Cneo AK release: 0

How did CN1CCN(CCN2CCn3c2nc2ccccc23)CC1 do in these assays?
Mot1-301 SUMO: -1; Statin myotox sup: 81*; Cneo AK release: -2

How did C[C@@H](O)C#Cc1ccc([C@@H]2[C@H]3CN(CC4CC4)CCCCN3[C@H]2CO)cc1 do in these assays?
Statin myotox sup: 1; Cneo AK release: 115*

How did CCCNC(=O)N1C[C@@H](O)COC[C@H]2O[C@@H](CC(=O)N3CCC(Cc4ccccc4)CC3)CC[C@@H]21 do in these assays?
Statin myotox sup: 7; Cneo AK release: 3

What do the screens show for `O=C(NC1Cc2ccccc2C1)[C@H]1[C@H](CO)[C@H]2Cn3c(cccc3=O)[C@@H]1N2C(=O)CC1CC1`?
Statin myotox sup: 28; Cneo AK release: 1

How did CN(C)S(=O)(=O)c1ccc(N2CCCC2)c(C(=O)Nc2ccc(C(N)=O)cc2)c1 do in these assays?
Mot1-301 SUMO: 261*; Statin myotox sup: 3

What do the screens show for `CCn1c(CNc2ccc(F)cc2)nnc1SCC(=O)Nc1ccccc1OC`?
Mot1-301 SUMO: 2; Statin myotox sup: 54; Cneo AK release: 1

How did CO[C@@H]1CN(C)C(=O)c2cc(NS(C)(=O)=O)ccc2OC[C@H](C)N(C)C[C@H]1C do in these assays?
Statin myotox sup: 4; Cneo AK release: 4

What do the screens show for `C[C@H]1CN([C@@H](C)CO)C(=O)c2cccc(NS(=O)(=O)c3cccs3)c2O[C@@H]1CN(C)C(=O)Nc1ccc(C(F)(F)F)cc1`?
Statin myotox sup: 86*; Cneo AK release: -4

Results for COc1cc(C(=O)Nc2ccc3c(c2)OCO3)ccc1-n1cnnn1 ?
Mot1-301 SUMO: -17; Statin myotox sup: -11; Cneo AK release: -1

Results for COc1ccc(NS(=O)(=O)c2ccc(NC(=O)C3CCCO3)cc2)cc1 (centres undefined) ?
Mot1-301 SUMO: -5; Statin myotox sup: 10; Cneo AK release: 2

How did CN(C)CC(=O)Nc1ccc2c(c1)[C@@H]1C[C@H](CC(=O)N3CCCCC3)O[C@H](CO)[C@@H]1O2 do in these assays?
Statin myotox sup: 2; Cneo AK release: -21

Results for C[C@@H](NC(=O)C[C@@H]1C[C@H]2c3cc(NC(=O)C4CCOCC4)ccc3O[C@H]2[C@H](CO)O1)c1ccccc1 ?
Statin myotox sup: 6; Cneo AK release: 2

What do the screens show for `CCOC(=O)c1sc2ncn(C(C)C(=O)OCC)c(=O)c2c1C` (centres undefined)?
Mot1-301 SUMO: 15; Statin myotox sup: -12; Cneo AK release: 2

Results for Cc1cccc(NC(=O)c2ccc(OC3CSC3)cc2)c1 ?
Mot1-301 SUMO: -51; Statin myotox sup: 105*; Cneo AK release: -2

What do the screens show for `Cc1noc(C)c1S(=O)(=O)Nc1ccc2c(c1)C(=O)N([C@@H](C)CO)C[C@@H](C)[C@@H](CN(C)CC1CCCCC1)OCCCC[C@H](C)O2`?
Statin myotox sup: -36; Cneo AK release: -2

How did C[C@@H]1CN([C@H](C)CO)C(=O)c2cc(C#CC(C)(C)O)cnc2O[C@@H]1CN(C)Cc1cncnc1 do in these assays?
Statin myotox sup: -17; Cneo AK release: 85*

How did COc1ccc(-c2cc(OC)c3ccccc3n2)cc1 do in these assays?
Mot1-301 SUMO: -8; Cneo AK release: 0

How did COc1cccc(S(=O)(=O)Nc2ccc3c(c2)OC[C@H](C)NC[C@@H](C)[C@H](OC)CN(C)C3=O)c1 do in these assays?
Statin myotox sup: 5; Cneo AK release: 87*

How did Cc1cc(C)c(C(CC(=O)c2cccs2)C(C#N)C#N)c(C)c1 (centres undefined) do in these assays?
Mot1-301 SUMO: 477*

Results for CC(=O)c1ccc(N2CCC(C(=O)O)CC2)cc1 ?
Mot1-301 SUMO: inactive; Statin myotox sup: -5; Cneo AK release: -1

Results for CCOc1ccc(CCNC(=O)COC(=O)COc2ccc(C(=O)CC)cc2)cc1OCC ?
Mot1-301 SUMO: 5; Statin myotox sup: 6

Results for C[C@H](CO)N1C[C@H](C)[C@H](CN(C)Cc2ccc(C(=O)Nc3ccccc3N)cc2)Oc2ccc(NC(=O)Nc3cccc4ccccc34)cc2CC1=O ?
Statin myotox sup: 240*; Cneo AK release: -1

How did O=C(C[C@@H]1CC[C@H](NC(=O)CC2CC2)[C@H](CO)O1)NCc1ccc(Cl)cc1 do in these assays?
Statin myotox sup: -12; Cneo AK release: -3

How did Cc1noc(C)c1COc1cccc(C(=O)Nc2ccccc2)c1 do in these assays?
Statin myotox sup: 1; Cneo AK release: -1

How did O=C(NC[C@H]1[C@@H](c2ccccc2)[C@H](CO)N1C(=O)Cc1cccnc1)C1CCC1 do in these assays?
Statin myotox sup: 10; Cneo AK release: -2

Results for C[C@H]1CN([C@@H](C)CO)C(=O)c2cc(/C=C/c3ccccc3)cnc2O[C@@H]1CN(C)S(C)(=O)=O ?
Statin myotox sup: 2; Cneo AK release: 3

What do the screens show for `COc1ccc(S(=O)(=O)N(Cc2cccs2)C2CCCC2)cc1`?
Mot1-301 SUMO: -9; Statin myotox sup: 106*; Cneo AK release: -5

Results for C[C@H]1CN([C@@H](C)CO)C(=O)c2cc(NC(=O)Nc3ccc(F)cc3)ccc2O[C@@H]1CN(C)Cc1ccncc1 ?
Statin myotox sup: -18; Cneo AK release: 1

Results for CN(C)CCCNC(=O)C[C@@H]1CC[C@H](NS(=O)(=O)c2ccccc2)[C@H](CO)O1 ?
Statin myotox sup: 0; Cneo AK release: 6

What do the screens show for `COc1cc2c(cc1OC)C(c1cc(OC)c(OC)c(OC)c1)NCC2` (centres undefined)?
Mot1-301 SUMO: -6; Statin myotox sup: 113*; Cneo AK release: -4
